In ChEMBL document CHEMBL2406919, “On the antibiotic and antifungal activity of pestalone, pestalachloride A, and structurally related compounds” (2013):
≈ marks a conversion by molar mass, not a printed value.

Legend:
Type in all cases: functional
[1] = test system: Fusarium graminearum; assay: Antifungal activity against Gibberella zeae after 3 to 5 days by photometric method; settings: read-out: ED50 (the source's name)
Outline: (§1)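 Test compound in methanol with alkylaryl polyglycol ether emulsifier dried into wells. Liquid potato dextrose medium holding spores or mycelium of the fungus added. OD620 read before and after 3–5 days shaking at 20 °C, 85% relative humidity. ΔOD against untreated control fitted to a dose–response curve; ED50 (50% growth inhibition) given in ppm (μg/mL).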

[2] = test system: Zymoseptoria tritici; assay: Antifungal activity against Septoria tritici after 3 to 5 days by photometric method; settings: read-out: ED50 (the source's name)
Outline: (§2)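 Test compound in methanol with alkylaryl polyglycol ether emulsifier was dried in wells, then liquid potato dextrose medium with spores or mycelium of the test organism was added. Incubated 3−5 days shaking at 20 °C, 85% relative humidity. Growth was taken as the change in extinction at 620 nm before and after incubation. ED₅₀ (50% growth inhibition, ppm = μg/mL) came from a dose−response curve against untreated control.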

[3] = test system: Staphylococcus aureus; assay: Antimicrobial activity against hospital acquired vancomycin-intermediate Staphylococcus aureus Mu50 after 24 hrs by microdilution method; settings: Mu50, 24 h
Outline: (§3)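 CLSI broth microdilution (M7-A6) with 2-fold serial compound dilutions in Mueller–Hinton broth. Inoculum 10⁵ cfu/mL. Strains came from NARSA, stored at −70 °C and revived on Mueller–Hinton agar days before testing. After 24 h at 37 °C, MIC read as the lowest concentration preventing visible growth. Vancomycin served as control.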

[4] = test system: Botrytis cinerea; assay: Antifungal activity against Botrytis cinerea after 3 to 5 days by photometric method; settings: read-out: ED50 (the source's name); outline: as §2
[5] = Antifungal activity against Ustilago avenae after 3 to 5 days by photometric method; outline: as §2
[6] = Antifungal activity against Leptosphaeria nodorum after 3 to 5 days by photometric method; outline: as §2
[7] = test system: Alternaria mali; assay: Antifungal activity against Alternaria mali after 3 to 5 days by photometric method; settings: read-out: ED50 (the source's name); outline: as §2
[8] = test system: Pseudomonas fluorescens; assay: Antifungal activity against Pseudomonas fluorescens after 3 to 5 days by photometric method; settings: read-out: ED50 (the source's name); outline: as §2
[9] = Antifungal activity against Trametes versicolor after 3 to 5 days by photometric method; outline: as §2
[10] = test system: Pyricularia oryzae; assay: Antifungal activity against Pyricularia oryzae after 3 to 5 days by photometric method; settings: read-out: ED50 (the source's name); outline: as §1
[11] = Antifungal activity against Pyrenophora teres after 3 to 5 days by photometric method; outline: as §2
[12] = Antifungal activity against Phytophthora cryptogea after 3 to 5 days by photometric method; outline: as §2
[13] = test system: Aspergillus niger; assay: Antifungal activity against Aspergillus niger after 3 to 5 days by photometric method; settings: read-out: ED50 (the source's name); outline: as §2
[14] = test system: Staphylococcus aureus; assay: Antimicrobial activity against epidemic community acquired methicillin-resistant Staphylococcus aureus USA300 after 24 hrs by microdilution method; settings: USA300, 24 h; outline: as §3
[15] = test system: Fusarium culmorum; assay: Antifungal activity against Fusarium culmorum after 3 to 5 days by photometric method; settings: read-out: ED50 (the source's name); outline: as §2
[16] = test system: Pythium aphanidermatum; assay: Antifungal activity against Pythium aphanidermatum after 3 to 5 days by photometric method; settings: read-out: ED50 (the source's name); outline: as §2
[17] = test system: Phytophthora infestans; assay: Antifungal activity against Phytophthora infestans after 3 to 5 days by photometric method; settings: read-out: ED50 (the source's name); outline: as §1
[18] = test system: Staphylococcus aureus; assay: Antimicrobial activity against Staphylococcus aureus SG511 after 24 hrs by broth microdilution method; settings: SG511, 24 h
Outline: (§4)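 CLSI broth microdilution with 2-fold serial compound dilutions in half-concentrated Mueller−Hinton broth. Inoculum was 10⁵ cfu/mL. After 24 h at 37 °C, MIC was read as the lowest concentration inhibiting visible growth.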

[19] = test system: Bacillus subtilis; assay: Antimicrobial activity against Bacillus subtilis 168 after 24 hrs by broth microdilution method; settings: subsp. subtilis str. 168 ; outline: as §4
[20] = test system: Staphylococcus aureus; assay: Antimicrobial activity against methicillin-resistant Staphylococcus aureus LT-1334 after 24 hrs by microdilution method; settings: LT-1334, 24 h
Outline: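 Broth microdilution per CLSI with 2-fold serial compound dilutions. Growth and testing in half-concentrated Mueller–Hinton broth, inoculum 10⁵ cfu/mL. MIC read after 24 h at 37 °C as the lowest concentration inhibiting visible growth.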

[21] = test system: Staphylococcus aureus; assay: Antimicrobial activity against Staphylococcus aureus ATCC 29213 after 24 hrs by microdilution method; settings: ATCC 29213, 24 h
Outline: (§5)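 CLSI (M7-A6) broth microdilution with 2-fold serial compound dilutions in Mueller−Hinton broth. Inoculum was 10⁵ cfu/mL, with vancomycin as control. After 24 h at 37 °C, MIC was read as the lowest concentration inhibiting visible growth.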

[22] = test system: Staphylococcus aureus; assay: Antimicrobial activity against community acquired Staphylococcus aureus MW2 after 24 hrs by microdilution method; settings: MW2, 24 h; outline: as §5

| Structure (SMILES) | EC50 [1] [µg/mL] | EC50 [2] [µg/mL] | MIC [3] [µg/mL] | EC50 [4] [µg/mL] | ED50 [5] [µg/mL] | ED50 [6] [µg/mL] | EC50 [7] [µg/mL] | EC50 [8] [µg/mL] | ED50 [9] [µg/mL] | EC50 [10] [µg/mL] | ED50 [11] [µg/mL] | ED50 [12] [µg/mL] | EC50 [13] [µg/mL] | MIC [14] [µg/mL] | EC50 [15] [µg/mL] | EC50 [16] [µg/mL] | EC50 [17] [µg/mL] | MIC [21] [µg/mL] | further results |
| --- | --- | --- | --- | --- | --- | --- | --- | --- | --- | --- | --- | --- | --- | --- | --- | --- | --- | --- | --- |
| COc1cc(OC)c(CC=C(C)C)c(C(=O)c2c(O)c(Cl)c(C)c(Cl)c2OC)c1C=O | > 50 | > 50 | 15 (≈ 32.1 µM) | > 50 | > 50 | 22.5 (≈ 48.1 µM) | > 50 | > 50 | > 50 | 5 (≈ 10.7 µM) | 5.4 (≈ 11.6 µM) | > 50 | > 50 | 10 (≈ 21.4 µM) | 1.2 (≈ 2.57 µM) | 44.4 (≈ 95 µM) | – | – | – |
| COc1cc(OC)c(CC=C(C)C)c(C(=O)c2c(OC)c(Cl)c(C)c(Cl)c2OC)c1Br | > 50 | > 50 | – | > 50 | > 50 | > 50 | > 50 | > 50 | > 50 | > 50 | > 50 | > 50 | > 50 | – | > 50 | > 50 | > 50 | – | – |
| COc1c(Cl)c(C)c(Cl)c(O)c1C1OC(=O)c2c(O)cc(O)c(CC=C(C)C)c21 (racemic) [RAC-PESTALALACTONE] | > 50 | > 50 | – | > 50 | > 50 | > 50 | > 50 | > 50 | 13.1 (≈ 29.8 µM) | > 50 | 4.3 (≈ 9.79 µM) | 18.9 (≈ 43 µM) | > 50 | 25 (≈ 56.9 µM) | > 50 | > 50 | – | – | – |
| CN[C@H](CC(C)C)C(=O)N[C@H]1C(=O)N[C@@H](CC(N)=O)C(=O)N[C@H]2C(=O)N[C@H]3C(=O)N[C@H](C(=O)N[C@H](C(=O)O)c4cc(O)cc(O)c4-c4cc3ccc4O)[C@H](O)c3ccc(c(Cl)c3)Oc3cc2cc(c3O[C@@H]2O[C@H](CO)[C@@H](O)[C@H](O)[C@H]2O[C@H]2C[C@](C)(N)[C@H](O)[C@H](C)O2)Oc2ccc(cc2Cl)[C@H]1O [VANCOMYCIN] | – | – | – | – | – | – | – | – | – | – | – | – | – | 0.25 (≈ 0.173 µM) | – | – | – | – | – |
| COc1c(Cl)c(C)c(Cl)c(O)c1C(=O)c1cc(O)cc(O)c1CC=C(C)C [DEFORMYL-PESTALONE] | – | – | 5 (≈ 12.2 µM) | – | – | – | – | – | – | – | – | – | – | 5 (≈ 12.2 µM) | – | – | – | – | – |
| COc1c(Cl)c(C)c(Cl)c(O)c1C(=O)c1cc(O)cc2c1CCC(C)(C)O2 | – | – | 7 (≈ 17 µM) | – | – | – | – | – | – | – | – | – | – | 7 (≈ 17 µM) | – | – | – | – | – |
| COc1c(Cl)c(C)c(Cl)c(O)c1C(=O)c1c(C=O)c(O)cc(O)c1CC=C(C)C [PESTALONE] | > 50 | 26.7 (≈ 60.8 µM) | 10 (≈ 22.8 µM) | > 50 | > 50 | 22.4 (≈ 51 µM) | 22.4 (≈ 51 µM) | > 50 | > 50 | 28.6 (≈ 65.1 µM) | 2.2 (≈ 5.01 µM) | 33.9 (≈ 77.2 µM) | > 50 | 10 (≈ 22.8 µM) | 0.12 (≈ 0.273 µM) | > 50 | > 50 | 16 (≈ 36.4 µM) | MIC [18]: 3.1 µg/mL (≈ 7.06 µM); MIC [19]: 1.6 µg/mL (≈ 3.64 µM); MIC [20]: 6.25 µg/mL (≈ 14.2 µM) |
| COc1cc(OC)c(Br)c(C(=O)c2c(OC)c(Cl)c(C)c(Cl)c2OC)c1Br | > 50 | > 50 | – | > 50 | > 50 | > 50 | > 50 | > 50 | > 50 | 12.6 (≈ 23.2 µM) | 42 (≈ 77.3 µM) | > 50 | > 50 | – | 2.2 (≈ 4.05 µM) | > 50 | – | – | – |
| COc1c(Cl)c(C)c(Cl)c(O)c1C1c2c(CC=C(C)C)c(O)cc(O)c2C(=O)N1Cc1ccccc1 (racemic) | – | – | – | – | – | – | – | – | – | – | – | – | – | – | – | – | – | > 50 | MIC [22]: > 50 µg/mL |
| COc1c(Cl)c(C)c(Cl)c(O)c1C1NC(=O)c2c(O)cc(O)c(CC=C(C)C)c21 (racemic) [PESTALACHLORIDE A] | > 50 | > 50 | – | > 50 | > 50 | > 50 | > 50 | > 50 | > 50 | > 50 | 33.1 (≈ 75.5 µM) | > 50 | > 50 | – | 31.9 (≈ 72.8 µM) | > 50 | > 50 | 10 (≈ 22.8 µM) | MIC [22]: 10 µg/mL (≈ 22.8 µM) |
| COc1c(Cl)c(C)c(Cl)c(O)c1C(=O)c1c(Br)c(O)cc(O)c1Br | > 50 | > 50 | 30 (≈ 59.9 µM) | > 50 | > 50 | > 50 | > 50 | > 50 | > 50 | > 50 | > 50 | > 50 | > 50 | 30 (≈ 59.9 µM) | 0.014 (≈ 0.0279 µM) | – | > 50 | – | – |
| COc1c(Cl)c(C)c(Cl)c(O)c1C1c2c(CC=C(C)C)c(O)cc(O)c2C(=O)N1C (racemic) | – | – | – | – | – | – | – | – | – | – | – | – | – | – | – | – | – | > 50 | MIC [22]: > 50 µg/mL |
